According to ChEMBL document CHEMBL1909507, “Substituted phenyl 4-(2-oxoimidazolidin-1-yl)benzenesulfonamides as antimitotics. Antiproliferative, antiangiogenic and antitumoral activity, and quantitative structure-activity relationships” (Eur J Med Chem, 2011):
The source made the active and inactive calls. The rule behind the calls is not given here.

How the values were obtained:
MDA-MB-231 [1] = assay: Displacement of N,N'-ethylenebis(iodoacetamide) from beta-tubulin colchicine-binding site in human MDA-MB-231 cells at 1000 times IC50 preincubated for 2 hrs before N,N'-ethylenebis(iodoacetamide) addition measured after 1.5 hrs by chemiluminescence assay; assay type: cell-based
Procedure, shortened: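 EBI (100, final) was added for 1.5 h at 37 °C with drug present; control was 0.5% DMSO. Sonicated lysates (20 µg protein) were run on 10% SDS-PAGE and blotted with anti-β-tubulin TUB 2.1. The β-tubulin–EBI adduct was scored by ECL.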

M21 [2] = assay: Cell cycle arrest in human M21 cells assessed as accumulation at S phase at 5 times IC50 after 24 hrs using propidium iodide staining by flow cytometric analysis (reference value: 30%); assay type: functional
Procedure, shortened: (§1)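 Cells were trypsinized, fixed in ice-cold ethanol, treated with RNase, and stained with propidium iodide (1 mg/mL stock) for 1 h on ice. Cell-cycle distribution was measured by flow cytometry.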

M21 [3] = assay: Cell cycle arrest in human M21 cells assessed as accumulation at G0/G1 phase at 5 times IC50 after 24 hrs using propidium iodide staining by flow cytometric analysis (reference value: 61%); assay type: functional; procedure, shortened: as §1
M21 [4] = assay: Cell cycle arrest in human M21 cells assessed as accumulation at G2/M phase at 5 times IC50 after 24 hrs using propidium iodide staining by flow cytometric analysis (reference value: 9%); assay type: functional; procedure, shortened: as §1
HT-1080 [5] = assay: Antiangiogenic activity in human HT1080 cells xenografted in chicken chorioallantoic membrane assessed as vascular disruption at 1 to 3 ug, iv measured on day 17 by CAM assay; assay type: functional
[6] = Toxicity against fertilized chicken embryo assessed as mortality at 3 ug, iv by CAM assay; assay type: organism-based, Gallus gallus; conditions: in vivo, read-out: Activity
Procedure, shortened: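 HT-1080 fibrosarcoma cells (3.5 × 10⁵ cells/egg) grafted onto the chorioallantoic membrane of fertilized chicken eggs (10 days preincubation). On day 11, drug in DMSO diluted into excipient (ethanol:cremophor:PBS 6.25:6.25:87.5) given iv at 3 µg per egg. Chick mortality recorded over 7-day tumor growth period. Untreated eggs as negative controls and for normalization. Cumulative results from two independent experiments, 10–12 eggs each.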

M21 [7] = assay: Disruption of cytoskeleton microtubule structure of human M21 cells at 5 times IC50 after 16 hrs by indirect immunofluorescence assay; assay type: functional, cell-based
Procedure, shortened: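 Cells were fixed in 3.7% formaldehyde, permeabilized with saponin, and stained with anti-β-tubulin TUB 2.1, Alexa-488 anti-mouse secondary and DAPI. Fluorescence microscopy was used for imaging.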

HT-1080 [8] = assay: Antitumor activity against human HT1080 cells xenografted in chicken chorioallantoic membrane assessed as inhibition of tumor growth at 1 to 3 ug, iv measured on day 17 by CAM assay; assay type: functional
Procedure, shortened: (§2)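 Fertilized chicken eggs were incubated 10 days, then 3.5 × 10⁵ HT-1080 cells/egg were applied to the exposed chorioallantoic membrane. On day 11, drug was given iv in DMSO diluted in excipient (ethanol:cremophor:PBS 6.25:6.25:87.5). Read-out was tumor wet weight as % of untreated eggs, plus chick mortality. Data were pooled from two independent experiments of 10–12 eggs each.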

CHO-TAX 5-6 [9] = assay: Ratio of IC50 for paclitaxel-resistant CHO-TAX 5-6 cells to IC50 for CHO cells; assay type: functional, Cricetulus griseus
Procedure, shortened: (§3)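 Each ratio is the IC50 in the resistant line divided by the IC50 in its parental line (CHO for CHO-TAX 5-6 and CHO-VV 3-2; CEM for CEM-VLB).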

L1210 = assay: Antiproliferative activity against mouse L1210 after 48 hrs by SRB assay; assay type: functional, cell-based; conditions: L1210, 48 h
DU-145 = assay: Antiproliferative activity against human DU145 after 48 hrs by SRB assay; assay type: functional, cell-based; conditions: DU-145, 48 h
CCRF-CEM [10] = assay: Ratio of IC50 for human multidrug-resistant CEM/VLB cells to IC50 for human CEM cells; assay type: functional; procedure, shortened: as §3
CCRF-CEM [11] = assay: Antiproliferative activity against human CEM after 48 hrs by SRB assay; assay type: functional, cell-based
K562 = assay: Antiproliferative activity against human K562 after 48 hrs by SRB assay; assay type: functional, cell-based; conditions: K562, 48 h
[12] = Antiproliferative activity against human multidrug-resistant CEM/VLB cells after 48 hrs by SRB assay; assay type: functional
MCF7 = assay: Antiproliferative activity against human MCF7 cells after 48 hrs by SRB assay; assay type: functional, cell-based; conditions: MCF7, 48 h
Procedure, shortened: (§4)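 Adherent cells were seeded per line (e.g. HT-29 5000, M21 3500, MCF7 7500, CHO and CHO-VV 3-2 and CHO-TAX 5-6 1000 cells/well) and grown 24 h at 37 °C, 5% CO₂. DMSO-solubilized drug was diluted in medium and added at 1000–0.98 nM for 48 h. Cells were fixed with cold 10% TCA and stained with 0.1% sulforhodamine B, with absorbance read at 530–565 nm.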

SK-OV-3 = assay: Antiproliferative activity against human SKOV3 after 48 hrs by SRB assay; assay type: functional, cell-based; conditions: SK-OV-3, 48 h; procedure, shortened: as §4
HT-1080 [13] = assay: Antitumor activity against human HT1080 cells xenografted in chicken chorioallantoic membrane assessed as inhibition of tumor growth at 3 ug, iv measured on day 17 by CAM assay; assay type: functional; procedure, shortened: as §2
MDA-MB-231 [14] = assay: Antiproliferative activity against human MDA-MB-231 after 48 hrs by SRB assay; assay type: functional, cell-based; conditions: MDA-MB-231, 48 h
CHO = assay: Antiproliferative activity against Chinese hamster CHO after 48 hrs by SRB assay; conditions: Cricetulus griseus
HT-1080 [15] = assay: Antiproliferative activity against human HT1080 after 48 hrs by SRB assay; assay type: functional, cell-based; conditions: HT-1080, 48 h; procedure, shortened: as §4
[16] = Antiproliferative activity against mouse B16F0 after 48 hrs by SRB assay
CHO-TAX 5-6 [17] = assay: Antiproliferative activity against paclitaxel-resistant CHO-TAX 5-6 cells after 48 hrs by SRB assay; assay type: functional, cell-based; conditions: Cricetulus griseus, CHO-TAX 5-6, 48 h; procedure, shortened: as §4
CHO-VV 3-2 [18] = assay: Antiproliferative activity against colchicine and vinblastine-resistant CHO-VV 3-2 cells after 48 hrs by SRB assay; assay type: functional, cell-based; conditions: Cricetulus griseus, CHO-VV 3-2, 48 h; procedure, shortened: as §4
[19] = Antiproliferative activity against mouse P388D1 after 48 hrs by SRB assay; conditions: P388D1, 48 h
HT-29 = assay: Antiproliferative activity against human HT-29 cells after 48 hrs by SRB assay; assay type: functional, cell-based; conditions: HT-29, 48 h; procedure, shortened: as §4
CHO-VV 3-2 [20] = assay: Ratio of IC50 for colchicine and vinblastine-resistant CHO-VV 3-2 cells to IC50 for CHO cells; assay type: functional, Cricetulus griseus; procedure, shortened: as §3
M21 [21] = assay: Antiproliferative activity against human M21 cells after 48 hrs by SRB assay; assay type: functional, cell-based; conditions: M21, 48 h; procedure, shortened: as §4

Compound: COc1ccc(/C=C\c2cc(OC)c(OC)c(OC)c2)cc1O [COMBRETASTATIN A4]
- Activity (MDA-MB-231 [1]): Active
- Activity (M21 [2]): 0%
- Activity (M21 [3]): 2%
- Activity (M21 [4]): 98%
- Activity (HT-1080 [5]): 48%
- mortality [6]: 45%
- Activity (M21 [7]): Active
- growth inhibition (GI) (HT-1080 [8]): 45%

Compound: O=C1NCCN1c1ccc(S(=O)(=O)Nc2cccc(Br)c2)cc1
- Activity (MDA-MB-231 [1]): Active
- Ratio IC50 (CHO-TAX 5-6 [9]): 0.3
- IC50 (L1210): 99 nM
- Activity (M21 [2]): 20%
- IC50 (DU-145): 340 nM
- Ratio IC50 (CCRF-CEM [10]): 2.3
- Activity (M21 [3]): 2%
- IC50 (CCRF-CEM [11]): 110 nM
- IC50 (K562): 87 nM
- Activity (M21 [4]): 78%
- IC50 [12]: 250 nM
- IC50 (MCF7): 100 nM
- IC50 (SK-OV-3): 170 nM
- growth inhibition (GI) (HT-1080 [13]): 19%
- IC50 (MDA-MB-231 [14]): 290 nM
- IC50 (CHO): 250 nM
- IC50 (HT-1080 [15]): 170 nM
- IC50 [16]: 270 nM
- IC50 (CHO-TAX 5-6 [17]): 76 nM
- mortality [6]: 24%
- IC50 (CHO-VV 3-2 [18]): 270 nM
- IC50 [19]: 90 nM
- IC50 (HT-29): 77 nM
- Ratio IC50 (CHO-VV 3-2 [20]): 1.1
- Activity (M21 [7]): Active
- IC50 (M21 [21]): 59 nM
